Experimental data published in ChEMBL document CHEMBL4390678, “Structure-Activity Relationship of Purine and Pyrimidine Nucleotides as Ecto-5'-Nucleotidase (CD73) Inhibitors” (J Med Chem, 2019).
Activity calls are given as the source filed them. The rule behind the calls is not given here.

How the values were obtained:
[1] = organism: Homo sapiens; assay: Inhibition of cytosolic nucleotidase in MaMel.65-CD73 cell cytosolic extract (unknown origin) at 5 mM using AMP as substrate preincubated for 5 mins followed by substrate addition and measured after 60 mins in presence of levamisole by malachite green oxalate dye based colorimetric method relative to control
Method in brief: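 Cytosolic extract (15.25 µg) from CRISPR CD73-knockout melanoma cells in 50 mM Tris pH 7.0, 100 mM KCl, 5 mM MgCl2. […] Released phosphate read by malachite green/molybdate absorbance at 600 nm. Levamisole 1 mM plus NaF 5 mM as positive control; three independent experiments in duplicate.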

[2] = biological target: T1, 5'-nucleotidase (Rattus norvegicus, UniProt P21588); assay: Inhibition of recombinant rat C-terminal His-tagged soluble form of CD73 expressed in baculovirus infected Sf9 insect cells using [2,8-3H]AMP as substrate measured after 25 mins by scintillation counting method
T1 sequence (P21588 whole entry): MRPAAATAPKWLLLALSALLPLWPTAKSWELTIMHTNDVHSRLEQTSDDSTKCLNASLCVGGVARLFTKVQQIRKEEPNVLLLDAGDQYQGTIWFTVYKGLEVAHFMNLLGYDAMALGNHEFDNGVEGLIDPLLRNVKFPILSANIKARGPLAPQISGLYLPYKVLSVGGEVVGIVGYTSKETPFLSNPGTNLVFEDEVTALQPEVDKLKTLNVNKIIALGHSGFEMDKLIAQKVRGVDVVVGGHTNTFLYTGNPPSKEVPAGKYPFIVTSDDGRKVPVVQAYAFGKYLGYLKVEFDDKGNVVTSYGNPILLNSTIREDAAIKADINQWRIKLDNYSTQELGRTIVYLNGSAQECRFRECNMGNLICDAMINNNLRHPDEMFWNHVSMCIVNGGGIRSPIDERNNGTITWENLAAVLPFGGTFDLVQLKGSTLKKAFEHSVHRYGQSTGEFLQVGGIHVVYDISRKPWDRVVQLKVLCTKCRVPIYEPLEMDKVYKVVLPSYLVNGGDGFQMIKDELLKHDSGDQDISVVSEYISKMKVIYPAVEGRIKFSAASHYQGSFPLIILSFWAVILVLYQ
Method in brief: (§1)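 Enzyme is soluble rat CD73 from Sf9 cells, 1.63 ng per vial, in 25 mM Tris, 140 mM NaCl, 25 mM NaH2PO4, pH 7.4. […] Stopped by LaCl3 precipitation and GF/B filtration, then counted. Each compound first screened at 1 µM.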

[3] = biological target: T2, 5'-nucleotidase (Homo sapiens, UniProt P21589); assay: Inhibition of CD73 in human tonsils using AMP as substrate preincubated for 30 mins followed by substrate addition and measured after 45 mins by lead nitrate-based histochemical analysis
Method in brief: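 Human tonsil cryosections pre-incubated 30 min in Trizma-maleate sucrose buffer (40 mM Trizma maleate, 0.25 M sucrose, pH 7.4) with 2 mM levamisole plus inhibitor at 1, 10 or 100 nM. […] Pi deposit developed with 0.5% (NH4)2S. Read-out is mean grayscale pixel intensity of five matched germinal centers versus untreated control. One-way ANOVA with Dunnett's test.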

[4] = organism: Homo sapiens; assay: Inhibition of cytosolic nucleotidase in MaMel.65-CD73 cell cytosolic extract (unknown origin) at 100 uM using AMP as substrate preincubated for 5 mins followed by substrate addition and measured after 60 mins by malachite green oxalate dye based colorimetric method relative to control
Method in brief: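 Cytosolic extract of CRISPR CD73-knockout MaMel.65 melanoma cells, 15.25 µg, in 50 mM Tris pH 7.0 with 100 mM KCl and 5 mM MgCl2. […] After 60 min, heat-stopped at 95°C. Released phosphate read with malachite green/molybdate at 600 nm. Levamisole 1 mM plus NaF 5 mM served as positive control. Three experiments in duplicate.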

[5] = biological target: T3, P2Y purinoceptor 6 (Homo sapiens, UniProt Q15077); assay: Agonist activity at human P2Y6 receptor expressed in human 1321N1 cells assessed as induction of calcium mobilization by calcium-4 dye based FLIPR assay; assay type: functional, cell-based
[6] = biological target: T4, P2Y purinoceptor 14 (Homo sapiens) (UniProt Q15391); assay: (§2) Displacement of 6-Amino-9-(2-carboxy-4-((6-(4-(4-(4-(4-(3-carboxy-6-(4-(trifluoromethyl)phenyl)-naphthalen-1-yl)phenyl)piperidin-1-yl)butyl)-1H-1,2,3-triazol-1-yl)hexyl)carbamoyl)-phenyl)-3-iminio-5-sulfo-3H-xanthene-4-sulfonate from recombinant human P2Y14 receptor expressed in CHO cells at 3 uM preincubated for 30 mins followed by tracer addition and measured after 30 mins by flow cytometry; assay type: cell-based
T4 sequence (whole entry): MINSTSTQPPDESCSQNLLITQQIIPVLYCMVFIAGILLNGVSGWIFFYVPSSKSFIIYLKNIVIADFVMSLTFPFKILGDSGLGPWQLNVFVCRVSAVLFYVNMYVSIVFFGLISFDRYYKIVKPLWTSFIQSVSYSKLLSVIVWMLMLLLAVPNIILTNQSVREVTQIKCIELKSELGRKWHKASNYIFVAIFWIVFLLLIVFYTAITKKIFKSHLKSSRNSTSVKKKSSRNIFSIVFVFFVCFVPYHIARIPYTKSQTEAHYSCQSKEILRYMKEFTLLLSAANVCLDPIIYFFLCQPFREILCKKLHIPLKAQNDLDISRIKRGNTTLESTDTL

[7] = biological target: T3, P2Y purinoceptor 6; assay: Agonist activity at human P2Y6 receptor expressed in human 1321N1 cells assessed as induction of calcium mobilization at 3 uM by calcium-4 dye based FLIPR assay relative to control; assay type: functional, cell-based
[8] = biological target: T5, 5'-nucleotidase (Rattus norvegicus) (UniProt P21588); assay: Inhibition of recombinant rat C-terminal His-tagged soluble form of CD73 expressed in baculovirus infected Sf9 insect cells at 1 uM using [2,8-3H]AMP as substrate measured after 25 mins by scintillation counting method relative to control; method in brief: as §1
T5 sequence (whole entry): T1 sequence (P21588 whole entry)

[9] = biological target: T2, 5'-nucleotidase; assay: Inhibition of CD73 in human MDA-MB-231 cell membranes using [2,8-3H]AMP as substrate measured after 25 mins by scintillation counting method
Method in brief: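 MDA-MB-231 membranes (7.4 ng protein per vial) in 25 mM Tris, 140 mM NaCl, 25 mM NaH2PO4, pH 7.4. […] Stopped with cold LaCl3/acetate buffer pH 4.0 and filtered on GF/B. Background-subtracted and normalized to the uninhibited control.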

[10] = biological target: T6, P2Y purinoceptor 14 (Homo sapiens, UniProt Q15391); assay: as §2, with “cells” for “cells at 3 uM”; assay type: cell-based
T6 sequence (Q15391 whole entry): T4 sequence (whole entry)

[11] = biological target: T2, 5'-nucleotidase; assay: Inhibition of recombinant human C-terminal His-tagged soluble form of CD73 expressed in baculovirus infected Sf9 insect cells using [2,8-3H]AMP as substrate measured after 25 mins by scintillation counting method
Method in brief: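 Soluble human CD73 lacking the GPI signal, with a C-terminal 6xHis tag, secreted from baculovirus-infected Sf9 cells and purified on Ni-NTA; 0.365 ng per vial. […] Product separated by lanthanum chloride precipitation and filtration, then scintillation counted.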

[12] = biological target: T2, 5'-nucleotidase; assay: Inhibition of CD73 in human tonsils at 100 nM using AMP as substrate preincubated for 30 mins followed by substrate addition and measured after 45 mins by lead nitrate-based histochemical analysis
Method in brief: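 Tonsil cryosections pre-incubated 30 min in Trizma-maleate sucrose buffer (pH 7.4) with 2 mM levamisole and inhibitor. […] Deposit developed with 0.5% (NH4)2S and quantified as grayscale mean pixel intensity of five germinal centers versus control (ANOVA, Dunnett).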

[13] = organism: Homo sapiens; settings: 1 mM

T2 sequence (P21589 whole entry): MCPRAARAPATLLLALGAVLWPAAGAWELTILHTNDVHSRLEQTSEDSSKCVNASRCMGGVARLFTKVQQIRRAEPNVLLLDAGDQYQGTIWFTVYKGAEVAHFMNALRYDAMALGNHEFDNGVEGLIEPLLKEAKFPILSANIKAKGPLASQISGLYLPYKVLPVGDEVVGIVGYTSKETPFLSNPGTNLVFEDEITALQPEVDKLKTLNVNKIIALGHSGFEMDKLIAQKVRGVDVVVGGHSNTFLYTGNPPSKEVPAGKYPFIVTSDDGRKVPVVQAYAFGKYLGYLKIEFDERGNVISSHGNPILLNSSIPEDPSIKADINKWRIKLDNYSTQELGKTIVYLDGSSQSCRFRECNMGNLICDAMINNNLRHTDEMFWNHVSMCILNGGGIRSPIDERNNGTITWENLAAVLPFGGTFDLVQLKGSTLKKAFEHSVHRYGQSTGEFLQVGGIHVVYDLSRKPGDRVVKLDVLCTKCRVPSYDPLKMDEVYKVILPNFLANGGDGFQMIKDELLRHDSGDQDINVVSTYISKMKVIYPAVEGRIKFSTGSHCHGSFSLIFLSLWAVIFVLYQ
T3 sequence (Q15077 whole entry): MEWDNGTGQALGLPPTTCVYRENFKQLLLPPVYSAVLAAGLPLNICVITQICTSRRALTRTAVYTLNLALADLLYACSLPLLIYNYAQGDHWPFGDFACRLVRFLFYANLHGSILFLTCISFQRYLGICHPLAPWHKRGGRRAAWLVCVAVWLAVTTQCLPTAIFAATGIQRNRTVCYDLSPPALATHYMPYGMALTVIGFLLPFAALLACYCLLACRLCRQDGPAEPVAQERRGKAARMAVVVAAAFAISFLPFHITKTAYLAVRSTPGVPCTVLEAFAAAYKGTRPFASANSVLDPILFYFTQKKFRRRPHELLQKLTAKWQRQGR

Row | Ki [2] [nM] | inhibition [4] [%] | EC50 [5] [nM] | inhibition [8] [%] | Ki [9] [nM] | IC50 [10] [nM] | Ki [11] [nM] | inhibition [13] [%] | SMILES | inhibition [1] [%] | inhibition [3] | inhibition [6] | Activity [7] [%] | inhibition [12]
1 | – | – | – | – | – | – | – | – | [F-].[Na+] | 70 | – | – | – | –
2 | 14.8 | 4 | 203 | > 50 | 4.51 | 362 | 5.33 | – | O=c1[nH]c(=O)n([C@@H]2O[C@H](COP(=O)(O)CP(=O)(O)O)[C@@H](O)[C@H]2O)cc1F | – | – | – | – | –
3 | 18.8 | -5 | – | > 50 | 6.29 | – | 6.88 | – | O=c1[nH]/c(=N/OCc2ccc3ccccc3c2)ccn1[C@@H]1O[C@H](COP(=O)(O)CP(=O)(O)O)[C@@H](O)[C@H]1O | – | – | – | – | –
4 | 13.9 | -3 | 1390 | > 50 | 5.68 | 6660 | 4.58 | – | O=C(Nc1ccn([C@@H]2O[C@H](COP(=O)(O)CP(=O)(O)O)[C@@H](O)[C@H]2O)c(=O)n1)c1ccccc1 | – | – | – | – | –
5 | 85.1 | – | – | > 50 | 16.6 | – | 15.9 | – | O=c1[nH]/c(=N/OCc2ccccc2)c(F)cn1[C@@H]1O[C@H](COP(=O)(O)CP(=O)(O)O)[C@@H](O)[C@H]1O | – | – | – | – | –
6 | – | – | – | – | – | – | – | 70 | c1ccc([C@H]2CN3CCSC3=N2)cc1 | – | – | – | – | –

Row | SMILES | Ki [2] [nM] | inhibition [4] [%] | EC50 [5] [nM] | inhibition [8] [%] | Ki [9] [nM] | IC50 [10] [nM] | Ki [11] [nM] | inhibition [13] [%] | inhibition [1] [%] | inhibition [3] | inhibition [6] | Activity [7] [%] | inhibition [12]
7 | Cn1c(=NOCc2ccccc2)ccn([C@@H]2O[C@H](COP(=O)(O)CP(=O)(O)O)[C@@H](O)[C@H]2O)c1=O | 3.67 | -2 | > 3000 | > 50 | 7.96 | > 3000 | – | – | – | Dose-dependent effect | inactive | 3.6 | –
8 | Nc1ncnc2c1ncn2[C@@H]1O[C@H](COP(=O)(O)CP(=O)(O)O)[C@@H](O)[C@H]1O [PHOSPHOMETHYLPHOSPHONIC ACID ADENOSYL ESTER] | 167 | – | – | > 50 | – | – | – | – | – | – | – | – | Active
